Compounds with a hit are over-represented: about 1.5% of the library has one in this group of screens.
FLuc act counter: affects firefly luciferase, flagging false hits in luciferase stimulation screens | P08659 | ATPlite luciferase biochemical, luminescence, 10 min; 0 = ATP-free wells, 1 = DMSO control | activation factor at 10 µM | 200,000 tested, under 10 active | AID 1027;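 active = luciferase activation factor, scaled between plate controls, of at least 2 with compound at 10 µM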
Target sequence (P08659 whole entry, looked up): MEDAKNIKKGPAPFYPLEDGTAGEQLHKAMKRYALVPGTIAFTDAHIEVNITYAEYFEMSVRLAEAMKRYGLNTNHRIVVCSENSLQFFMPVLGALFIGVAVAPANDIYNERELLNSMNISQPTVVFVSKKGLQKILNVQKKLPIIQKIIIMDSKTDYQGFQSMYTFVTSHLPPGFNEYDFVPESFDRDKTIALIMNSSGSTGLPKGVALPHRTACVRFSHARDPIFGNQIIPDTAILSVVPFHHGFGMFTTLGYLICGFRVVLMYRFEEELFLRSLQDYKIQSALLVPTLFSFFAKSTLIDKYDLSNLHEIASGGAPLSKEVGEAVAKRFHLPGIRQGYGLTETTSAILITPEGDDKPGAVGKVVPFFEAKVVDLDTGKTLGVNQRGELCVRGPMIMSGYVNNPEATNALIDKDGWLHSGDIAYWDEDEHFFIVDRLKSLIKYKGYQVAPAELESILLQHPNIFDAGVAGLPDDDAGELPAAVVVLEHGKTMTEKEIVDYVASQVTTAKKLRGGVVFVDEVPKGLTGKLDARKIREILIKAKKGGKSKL
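System: cell-free luciferase reagent; medium: PBS as buffer for the ATP substrate; doses: test compounds dosed from 2 mM stocks in 100% DMSO; incubation: 10 min, room temperature; measured by: luminescence from luciferase reaction; read-out: luciferase activation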
PPC-1+TRAIL kill: PPC-1 cancer cell killing with TRAIL present | cell killing (% activity), % at 4 µM or 5 µM | hit rate 0.41% among 220,000 | PPC-1 cells + TRAIL, ATPLite viability luminescence;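 active = cell killing above 50% in the first pass at 4 µM, then a duplicate retest at 5 µM averaging 50% or more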;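 note: plate controls were cells with TRAIL plus DMSO for no effect and medium-only wells lacking cells for full effect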
TRAIL sens C8: sensitizes caspase-8 expressing cells to TRAIL | NB7+C8 cells + TRAIL, ATPlite viability luminescence | inhibition (viability loss, TRAIL sensitization), % at 10 µM | AID 624354 | hit rate 1% among 360,000;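 active = compounds causing at least 50% loss of cell viability in the single-dose screen, relative to plate controls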
FLuc inh counter: counter-screen for luciferase assay inhibitors: firefly luciferase inhibition. ATPLite firefly luciferase biochemical luminescence, 10 min. inhibition, % at 10 µM. hit rate 1.5% among 200,000;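 active = inhibition above about 50% when tested at 10 µM, limit read from the data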
Active calls of the source: *; nt = no result shown.

SMILES | FLuc act counter | PPC-1+TRAIL kill | TRAIL sens C8 | FLuc inh counter
CC(C)(C)C(=O)Nc1nc(-c2ccccc2)ns1 | 0.6 | 11.8 | 12.9 | 41.5
O=C(N/N=C\c1cc(Cl)ccc1O)c1ccc(S(=O)(=O)N2CCCCC2)cc1 | 1.1 | 51.8* | 20.1 | -6.5
COc1ccc(N(CC(=O)NC2CCCCC2)C(=O)CCC(=O)Nc2nc(C)cs2)cc1 | nt | nt | 6.5 | nt
CCN1CCN(C2=C(NS(=O)(=O)c3ccc(Br)cc3)C(=O)c3ccccc3C2=O)CC1 | nt | nt | 45.2 | nt
O=C(O)Cc1ccc(NC(=O)COc2ccc3ccccc3c2)cc1 | nt | nt | -0.8 | nt
C=CCn1c(/N=C/c2ccc3c(c2)OCO3)nc2ccccc21 | 0.3 | 15.2 | -1.8 | 71.6*
CNC(=O)c1ccc(-c2ccc(OC)cc2)s1 | 0.4 | 36.1 | 30.6 | 61.2*
Cn1c(=O)c2sccc2n2c(CCCC(=O)NCc3cccnc3)nnc12 | nt | nt | -6.2 | nt
O=C(Nc1ccc(N2CCCCC2)cc1)c1ccc([N+](=O)[O-])o1 | nt | nt | 31.3 | nt
Cc1cc2c(cc1C)C(=O)CCC2 | nt | nt | -4.4 | nt
C/C(=N\Nc1nncc2ccccc12)c1cccc(OC(F)F)c1 | nt | nt | 80.9* | nt
Cc1ccccc1NC1=C/C(=N\S(=O)(=O)c2cccs2)c2ccccc2C1=O | 1 | 25.7 | 90.0* | 1.3
Nc1ccc2ncccc2c1 | 1 | 14.5 | -8.6 | 2.1
COc1cccc(-c2cc(C(F)(F)F)nc(-n3ccc([N+](=O)[O-])n3)n2)c1 | 1 | 17.9 | 2.2 | -3.0
CCOC(=O)CN1C(=O)C(O)=C(C(C)=O)C1c1ccc([N+](=O)[O-])cc1 (centres undefined) | 1 | 6.1 | 12.9 | -0.4
CCc1nnc(NC(=O)c2ccc(OC)cc2OC)s1 | 0.5 | 34.0 | 27.9 | 53.7*
CCCC(=O)N(Cc1cc(=O)[nH]c2ccccc12)c1ccc(C)cc1C | nt | nt | -15.7 | nt
COc1ccc(-c2nc(C)c(C(C)=O)n2O)cc1 | 0.8 | 36.3 | 13.0 | 16.9
Clc1ccc(CN2CCc3c([nH]c4ccccc34)C2)cc1Cl | nt | nt | 53.8* | nt
O=C(Nc1ccc2nc3ccccc3nc2c1)c1ccccc1 | 0.3 | 11.3 | 56.6* | 66.0*
O=C(CSCc1cccc(Br)c1)N=Nc1c(O)[nH]c2ccccc12 | 1 | 13.1 | -12.4 | -0.6
COc1ccc(-c2cc(C(=O)Nc3c(C)n(C)n(-c4ccccc4)c3=O)c3ccccc3n2)cc1 | nt | nt | 1.7 | nt
Cc1ccc(S(=O)(=O)Cc2cc(F)c([N+](=O)[O-])cc2[N+](=O)[O-])cc1 | nt | nt | 64.8* | nt
CCOC(=O)C(=O)C1=C(N2CCOCC2)/C(=C\c2cccc([N+](=O)[O-])c2)CC1 | 1 | 17.2 | -0.9 | -2.5
COc1ccc(C2CC(c3ccc(C)cc3)=NN2C(=O)c2ccccc2)cc1 (centres undefined) | nt | nt | 0.5 | nt
SMILES | FLuc act counter | PPC-1+TRAIL kill | TRAIL sens C8 | FLuc inh counter
CN(C(=O)c1ccccc1)c1nc2ccccc2s1 | 0.2 | 49.4 | 72.1* | 84.0*
CCOC(=O)CC(=O)CSc1nc(-c2cccnc2)ccc1C#N | 1 | 5.3 | 7.6 | -2.1
COC1=CC(=O)c2nc(Cl)ccc2C1=O | nt | nt | 94.6* | nt
CN(C)CC(O)c1ccc(C=Cc2ccc(Cl)cc2)cc1 (centres undefined) | nt | nt | 89.0* | nt
CCC(CO)NCc1ccc(OCC(=O)Nc2cccc(C(F)(F)F)c2)c(OC)c1 (centres undefined) | 1.1 | 51.9* | 11.6 | -6.7
Cc1cc(-c2n[nH]c(=S)o2)c(C)n1-c1ccccc1 | 0.3 | -17.1 | nt | 67.4*
Cc1ccc(Cl)cc1NC(=O)Nc1cccs1 | 1 | 0.7 | 2.4 | 1.4
O=C(Nc1ccccc1C(=O)O)c1ccc(NC(=O)C2CC2)cc1 | nt | nt | 65.3* | nt
CC(=O)CSc1nc2cc3c(cc2cc1C#N)OCCO3 | 0.7 | 48.4 | 67.2* | 29.6
FC(F)(F)c1cnc(Oc2ccc(-c3nnco3)cc2)c(Cl)c1 | 1 | -7.6 | 2.9 | -0.7
COc1ccc2cc3cc(C(=O)N4CCCCCC4)oc3nc2c1 | nt | nt | 49.8* | nt
CCOC(=O)n1c(=O)n(Cc2c(Cl)cccc2Cl)c2ccccc21 | 1.1 | 9.6 | -2.7 | -6.6
CN=CC1=C(O)c2ccccc2C1=O | 1 | -3.7 | -11.9 | -4.3
COc1ccc(CCNC(=O)c2cccc3c2C(=O)N(C2CCCCC2)C3)cc1OC | nt | nt | 8.7 | nt
O=C1C(C2=C(O)c3ccccc3C2=O)=Nc2ccccc21 | 0.7 | 17.4 | 88.6* | 30.4
COc1cc(/C=N/NC(=Nc2ccc(C)cc2)c2nc3ccccc3s2)ccc1O | 0.7 | -2.3 | 51.9* | 29.3
C/C(=N/OC(=O)c1c(-c2c(Cl)cccc2Cl)noc1C)c1cnccn1 | 1.1 | -3.7 | -2.1 | -6.3
CC1Oc2cc3oc4c(O)c(O)ccc4c(=O)c3c(O)c2C1(C)C (centres undefined) | nt | nt | 52.7* | nt
